Reference: paper PMC7437931 (Journal of medicinal chemistry, 2020)
*1 amine or outer side, *2 acyl side, *3 side chain or, on linkers, in order; H or OH if unused. Where a SMILES comes first, the peptide text is derived from it. Bridges are numbered along the chain shown (N, C = ends). Triazole bridges read from a SMILES are 1,4-linked. [ ]: non-standard residue; d: D form. The star is where a group is joined. RhodamineB = CCN(CC)c1ccc2c(-c3ccccc3C(=O)*)c3ccc(=[N+](CC)CC)cc-3oc2c1; Lys(N3) = [N-]=[N+]=NCCCC[C@H](N)C(=O)O; NMeGABA = CN(CCCC(=O)[*:2])[*:1]; Pra = C#CC[C@H](N)C(=O)O

Tests used:
[1] = target: D570-A583 epitope of proMMP2 (Fluo-epitope) (Homo sapiens, UniProt P08253); experiment: FRET binding assay; conditions: 100 nM Fluo-epitope, varying Rhod-peptide
Summary of the method: (§1)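 Fluorescein-labelled epitope held at 100 nM final and mixed with a concentration series of rhodamine-tagged cyclic peptide. Mixtures were incubated 30 min, then FRET intensity was read on a microplate reader. Each point used individually prepared triplicate samples.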

[2] = system: Fluo-C5 (C-terminal scrambled epitope); experiment: FRET binding assay with partially scrambled epitope C5; conditions: 100 nM Fluo-epitope variation
Summary of the method: as §1

[3] = system: Fluo-M5 (middle segment scrambled epitope); experiment: FRET binding assay with partially scrambled epitope M5; conditions: 100 nM Fluo-epitope variation
Summary of the method: as §1

[4] = system: Fluo-N5 (N-terminal scrambled epitope); experiment: FRET binding assay with partially scrambled epitope N5; conditions: 100 nM Fluo-epitope variation
Summary of the method: as §1

[5] = target: Fluo-epitope (fluorescein-labeled D570-A583 epitope of proMMP2) (human); experiment: FRET or BRET

CCN(CC)c1ccc2c(-c3ccccc3C(=O)N(C)CCCC(=O)N[C@H]3Cc4cn(nn4)CCCC[C@@H](C(N)=O)NC(=O)[C@H](Cc4ccc(O)cc4)NC(=O)[C@@H]4CCCN4C(=O)[C@H](Cc4c[nH]cn4)NC(=O)[C@@H]4CCCN4C(=O)[C@H](Cc4c[nH]c5ccccc45)NC3=O)c3ccc(=[N+](CC)CC)cc-3oc2c1 [Rhod-cy(WPHPY)] (RhodamineB-[NMeGABA][Pra]WPHPY[Lys(N3)]-NH2; triazole 2-8; N-terminus assumed)
binding affinity to the epitope (FRET) [1]: highest binding affinity
binding to scrambled epitope C5 (FRET) [2]: not able to bind
binding to scrambled epitope M5 (FRET) [3]: retained the binding affinity
binding to scrambled epitope N5 (FRET) [4]: retained the binding affinity

cy(WPHPY) (peptide)
Kd [5]: 1 nM
